Screening results from PubChem BioAssay.
The list is not random: actives were taken first. Their share in the collection is about 2.5%.
N-glyco inh: N-linked glycosylation inhibition; D54 ERlucT glycosylation luciferase reporter, 24 h; percent of 100 nM tunicamycin response; reporter increase, % at 12.5 µM; 360,000 compounds, 0.23% hits;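 active = mean luciferase reporter signal, scaled so untreated is 0 and the glycosylation-blocking control 100, at or above a set limit in every replicate; inconclusive = mean reaches the limit but not every replicate does; inactive = mean below the limit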;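 note: luciferase carries N-glycosylation sites so blocking glycosylation raises the light; 0% = median of neutral control wells and 100% = median of 100 nM tunicamycin wells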
FN deposition inh: fibronectin deposition inhibition | inhibition, % at 12.6 µM | AH1F fibroblasts, Alexa488-fibronectin deposition fluorescence, overnight | 350,000 compounds, 0.086% hits;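 active = mean inhibition across replicates of 30% or more, regardless of how many single replicates reach that level; inconclusive = mean under 30% yet at least half of replicates reach 30%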;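 note: positive control wells lacked labelled fibronectin entirely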
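Material – AH1F fibroblast monolayer, labelled fibronectin deposition · Reagent – labelled fibronectin 24 nM · Timing – 1 h adhesion, overnight exposure · Measured by – fluorescence at 485 nm excitation, 525 nm emission · Read-out – inhibition of fibronectin deposition signal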
EWS-Fli inh: EWS/Fli transcriptional activity inhibition; 350,000 compounds, 0.67% hits; AID 651661; inhibition, % at 12.6 µM; A673 NR0B1-luciferase reporter, viability-normalised;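 active = mean inhibition of at least 50% after viability correction, with every replicate also passing that limit; inconclusive = mean reaches 50% but only one of two replicates passes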;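 note: firefly luciferase signal divided by Alamar Blue viability fluorescence both relative to DMSO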
PAX8 reporter: PAX8 transcriptional activity inhibition. RMG-I TPO-luciferase reporter, SteadyGlo, 24 h. inhibition, % at 12.6 µM. 360,000 compounds, 1.2% hits;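 active = mean replicate inhibition at least 60% with every replicate also reaching 60%; inconclusive = only one of the two criteria is met; inactive = mean below 60% and not all replicates reaching 60%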;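 note: luciferase light reporting Pax8 driven TPO promoter activity; plate controls were median of neutral control wells for no effect and mitoxantrone controls for full effect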
Env fusion inh: inhibitors of HIV Env-mediated cell fusion; HeLa-JRFL Env/CEM21 cell fusion, luciferase; inhibition, % at 12.3 µM; 360,000 compounds, 1.1% hits;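 active = mean replicate inhibition score of at least 50 and every replicate individually at or above 50; inconclusive = only one of the two criteria met; inactive = mean below 50 and not all replicates reaching 50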;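 note: 0% = plate neutral controls and 100% = maraviroc near 300 nM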
AF4-AF9 inh: inhibitors of human MLL-AF4/AF9 interaction; P42568; 350,000 compounds, 0.47% hits; inhibition, % at 10 µM; AlphaScreen, biotin-AF4 peptide binding to FLAG-AF9;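 active = every replicate reaching a set inhibition limit, whatever the replicate mean, cut at about 25% in these data; inconclusive = mean inhibition reaches that limit but some replicates miss it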;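 note: 0% = plate neutral control median and 100% = total signal loss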
Target sequence (P42568 whole entry, looked up): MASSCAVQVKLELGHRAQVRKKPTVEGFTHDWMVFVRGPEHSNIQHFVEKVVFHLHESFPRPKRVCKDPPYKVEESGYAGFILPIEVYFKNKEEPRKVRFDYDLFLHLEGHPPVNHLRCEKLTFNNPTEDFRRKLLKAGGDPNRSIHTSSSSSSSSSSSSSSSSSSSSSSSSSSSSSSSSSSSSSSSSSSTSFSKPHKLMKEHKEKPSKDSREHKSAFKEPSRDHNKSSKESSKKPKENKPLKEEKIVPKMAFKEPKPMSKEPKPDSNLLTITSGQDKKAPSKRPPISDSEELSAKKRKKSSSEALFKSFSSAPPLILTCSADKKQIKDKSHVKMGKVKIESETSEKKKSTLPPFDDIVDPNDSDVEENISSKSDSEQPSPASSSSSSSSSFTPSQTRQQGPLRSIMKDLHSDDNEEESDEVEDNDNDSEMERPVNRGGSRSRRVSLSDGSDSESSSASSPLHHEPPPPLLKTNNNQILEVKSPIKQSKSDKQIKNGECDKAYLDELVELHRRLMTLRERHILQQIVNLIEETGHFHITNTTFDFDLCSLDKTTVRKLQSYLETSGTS
* hit, by the source's call; ? = inconclusive; · = no result shown; [ ] = remark or other dose.

SMILES	N-glyco inh	FN deposition inh	EWS-Fli inh	PAX8 reporter	Env fusion inh	AF4-AF9 inh
O=C1N(CCS(=O)(=O)c2ccccc2)Cc2ccccc2[C@@H]2OC(c3ccc(OCCCO)cc3)=N[C@]12CCS(=O)(=O)c1ccccc1	·	·	16	4	-1[16.7 µM]	-2
COc1ccc(-c2ccc3n(c2=O)C[C@H]2[C@H](CO)[C@@H](C(=O)NC4Cc5ccccc5C4)N[C@@H]32)cc1	·	·	-3	14	·	-8
Oc1ccccc1/C=N/N1CCN(c2ccccn2)CC1	-1	-5	-78	-97	-43	3
CNC[C@H]1Oc2c(NC(=O)NC(C)C)cccc2C(=O)N(C)C[C@@H]1C	·	-8	·	·	·	·
OCCCNc1ncnc2scc(-c3ccc(Cl)cc3)c12	-12	8	-15	-3	62*	-2
O=S(=O)(N[C@H]1CC[C@H](CCn2cc(C3CC3)nn2)O[C@@H]1CO)c1ccc(F)cc1	·	·	0	6	15[16.7 µM]	-2
CN(C)C(=O)C[C@@H]1CC[C@@H]2[C@H](COc3ccc(NC(=O)c4ccc(F)cc4)cc3C(=O)N2C)O1	·	9	-3	-3	-9[16.7 µM]	-2
C[C@H]1CN([C@@H](C)CO)S(=O)(=O)c2ccc(-c3ccccc3)cc2O[C@@H]1CN(C)C(=O)c1ccccc1F	·	9	-5	·	5[16.7 µM]	·
Cc1ccc(C)c(Nc2cc(C)nc(-c3ccccc3O)n2)c1	10	24	62*	13	17	-9
COCC#Cc1ccc2c(c1)O[C@H](CN(C)C(=O)C1CC1)[C@@H](C)CN([C@@H](C)CO)S2(=O)=O	·	-17	-6	·	0[16.7 µM]	-3
CCCCCc1ccc(OCCCC[n+]2ccccc2)c(CCCCC)c1	7	·	·	·	·	·
CN(C(=O)OC(C)(C)C)c1ccc(-c2nc3ccccc3s2)cc1	-20	-2	88*	92*	57*	1
CS(=O)(=O)Nc1ccc2c(c1)[C@@H]1C[C@@H](CC(=O)NCC3CC3)O[C@H](CO)[C@@H]1O2	·	·	-12	1	-10[16.7 µM]	0
O=C(Cc1ccc(N2CCNC2=O)cc1)N1CCCC(Nc2ccc(F)c(F)c2)C1 (stereo not given)	16	3	·	25	-71	1
COc1cccc(NC(=O)N2CC3(C2)[C@H](c2ccccc2)[C@@H](CO)N3C(=O)C2CCCC2)c1	·	·	6	·	·	-2
COc1ccccc1CNC(=O)COC(=O)Cc1c(F)cccc1Cl	0	-1	-4	66*	-7	-1
Cc1cc(C)c(C)c(OC(=O)c2sc(Cl)nc2C)c1	38*	·	·	·	·	·
COc1ccc2c3c(n(C)c2c1)[C@H](CO)NCC31CN(CC2CCOCC2)C1	·	11	10	·	·	35*
Cc1ccccc1OCCNc1cc(N2CC(C)NC(C)C2)ccc1[N+](=O)[O-] (stereo not given)	1	14	25	2	-6	38*
CCCCc1c(-c2ccccc2OC)ncn1Cc1ccc(Cl)cc1	·	8	7	11	-17	7
O=C(Nc1cccc(F)c1)N1CCCCN2[C@H](CO)[C@H](c3ccc(C#Cc4ccccc4)cc3)[C@H]2C1	·	·	73*	?	·	10
CCCCN1CC(COCc2ccccc2)Oc2cccc(OCCN3C(=O)[C@@H]4[C@H](C3=O)C3C=C[C@H]4C3)c2S1(=O)=O (stereo not given in full)	-5	12	20	85*	15	1
C[C@H](CO)N1C[C@H](C)[C@H](CN(C)C(=O)Nc2ccc(F)cc2)Oc2ccc(NC(=O)Nc3cccc4ccccc34)cc2CC1=O	·	·	5	9	-17[16.7 µM]	0
C[C@H]1CN([C@@H](C)CO)C(=O)Cc2cc(NC(=O)NC3CCCCC3)ccc2O[C@H]1CN(C)S(=O)(=O)c1ccc(Cl)cc1	·	·	-5	79*	-21[16.7 µM]	2
CC(C)=C1C2CCC1C(C(=O)NCc1ccccc1)C2C(=O)O (stereo not given)	1	-4	·	·	67*	·
SMILES	N-glyco inh	FN deposition inh	EWS-Fli inh	PAX8 reporter	Env fusion inh	AF4-AF9 inh
C[C@H]1CCCCO[C@@H](CN(C)Cc2ccc(C(F)(F)F)cc2)[C@@H](C)CN([C@@H](C)CO)C(=O)c2cc(N(C)C)ccc2O1	·	·	36	35	41[16.7 µM]	37*
COc1ccc(NC2=C(C)C(=O)CC2)cc1	32*	·	·	·	·	·
O=C(CSc1nnc(Cc2cccs2)n1C1CCCCC1)N1CCN(C(=O)c2ccco2)CC1	0	-5	·	74*	-1	·
Cn1c(=NC(=O)CCl)sc2ccccc21	8	·	74*	·	·	-4
O=C(Cc1c(O)c2ccccc2oc1=O)c1ccc(F)cc1	0	-11	-15	-101	·	47*
CC1=C(C(=O)OCCOc2ccccc2)C(c2coc3ccccc3c2=O)C2=C(CCCC2=O)N1 (stereo not given)	-1	5	19	17	57*	-1
COc1ccc(NC(=O)Nc2ccc3c(c2)C(=O)N([C@@H](C)CO)C[C@@H](C)[C@H](CN(C)Cc2ccc(C(F)(F)F)cc2)OCCCC[C@H](C)O3)cc1	·	·	8	49	31[16.7 µM]	-3
COc1ccc(NC(=O)Nc2ccc3c(c2)CC(=O)N([C@@H](C)CO)C[C@@H](C)[C@H](CN(C)Cc2ccc(-c4ccccc4)cc2)O3)cc1	·	·	24	75*	15[16.7 µM]	1
CCNC(=O)C[C@@H]1CC[C@H]2[C@@H](COC[C@@H](O)CN2Cc2ccncc2)O1	·	3	-14	-15	11[16.7 µM]	·
Cc1noc(C)c1NC(=O)N(C)C[C@H]1OCCCC[C@@H](C)Oc2ccc(NS(=O)(=O)c3c(C)noc3C)cc2C(=O)N([C@@H](C)CO)C[C@H]1C	·	·	-2	10	14[16.7 µM]	-1
O=C(Nc1ccc2nc3n(c(=O)c2c1)CCCCC3)c1cc([N+](=O)[O-])ccc1F	-15	7	·	90*	-3	6
CC(C)NC(=O)Nc1ccc2c(c1)C(=O)N([C@H](C)CO)C[C@H](C)[C@@H](CN(C)C(=O)Nc1ccc(C(F)(F)F)cc1)OCCCC[C@H](C)O2	·	·	-7	43	44[16.7 µM]	-1
C[C@@H]1CCCCO[C@@H](CN(C)Cc2ccc(Cl)c(Cl)c2)[C@@H](C)CN([C@@H](C)CO)C(=O)c2cc(NC(=O)c3ccccc3)ccc2O1	·	-1	9	66*	-15[16.7 µM]	-3
Cc1[nH]nc(-c2cccnc2)c1N=NN(C)C	-5	6	55*	71*	24	2
c1ccc(OCCSc2nnc3sc4ccccc4n23)cc1	-18	·	60*	·	·	4
CCOC(=O)Cc1n[nH]c(=O)c2ccccc12	3	-1	6	-18	-7	-3
